ABHD5 PLIN5 PPI: ABHD5-PLIN5 protein interaction inhibition; Q00G26+Q8WTS1; Split G. princeps luciferase complementation, luminescence, 4 h; inhibition, % at 4 µM; actives 0.78% (n = 360,000); AID 602281;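 active = inhibition above the mean inhibition across every tested compound plus 3 SD, cut at about 22% in these data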
rCAG binder: binds r(CAG) RNA repeats. r(CAG) RNA repeat, TO-PRO-1 dye displacement fluorescence. inhibition, % at 3 µM. actives 1.3% (n = 370,000). AID 651821;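 active = inhibition above the plate cutoff, the mean of all test compounds on that plate plus 3 SD, cut at about 35% in these data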;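 note: higher means more dye released from RNA so lower well fluorescence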
core dimer inh: blocks dimerization of HCV core protein; inhibition, % at 5 µM; AID 1899; TR-FRET GST/Flag-core106 dimerization, 1536-well; actives 0.33% (n = 300,000);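 active = inhibition above the mean of all tested compounds plus 3 SD, set per screening campaign, cut at about 45% in these data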
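Assay system: Tagged HCV core106 pair (GST and Flag) | Buffer or medium: KF-containing HEPES buffer, pH 7.45, DTT, CHAPS, BSA | Also added: Eu donor and XL665 acceptor anti-tag antibodies | Dosing: One concentration, 5 µM, in 0.5% DMSO | Timing: 4 h at 22.5 °C | Technique: TR-FRET 671 and 617 nm emission | Repeats: Singlicate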
NadD block: blocks S. aureus nicotinate mononucleotide adenylyltransferase; purified NadD enzyme, colorimetric absorbance read-out; inhibition, % at 20 µM; actives 0.78% (n = 360,000); AID 602399; in the data active = inhibition above about 26%
NadD conf: confirmation of Staphylococcus aureus NadD inhibitors; actives 13% (n = 2,000); shares compounds with NadD block; inhibition, % at 20 µM; purified S. aureus NadD, colorimetric enzyme assay; in the data active = inhibition mostly above about 42%, no sharp cut-off; inactive = mostly below about 42%
Large screens that a line does not name were inactive (follow-up assays come after a bar, where shown). Compounds with a hit are over-represented: about 2.6% of the library has one in this group of screens.

Cc1ccc(Cn2c(C(C)Nc3nc(-c4ccc(C)cc4)cs3)nc3cc(Cl)c(Cl)cc32)cc1 (centres undefined)	NadD block 35 | NadD conf inactive
N=c1c(S(=O)(=O)c2ccc(Cl)cc2)cc2c(=O)n3ccccc3nc2n1C1CCCCC1	NadD block 43.0 | NadD conf inactive
COc1cc(C#Cc2c(-c3cncn3C)n(C)c3ccc(-c4cnc(N5CCOCC5)nc4)cc23)cc(OC)c1	NadD block 45 (no result: core dimer inh) | NadD conf inactive
COC(=O)C1=C(C)N(Cc2ccc(F)cc2)C(=S)NC1c1ccccc1 (centres undefined)	none (no result: ABHD5 PLIN5 PPI, core dimer inh, NadD block)
O=C(CCCN1C(=O)c2ccccc2C1=O)Nc1sc2c(c1C(=O)NCc1ccco1)CCC2	none
O=C(Nc1cccc(-c2csc(Nc3ccccc3)n2)c1)c1cc([N+](=O)[O-])cc(C(F)(F)F)c1	NadD block 37 | NadD conf inactive
CCc1cc(C(=O)Nc2nc(-c3ccccn3)cs2)sc1C	NadD block 33 (no result: core dimer inh) | NadD conf inactive
Cn1c(C(=O)N2CCN(c3ccc(Cl)cc3)CC2)cc2c(=O)[nH]c3ccccc3c21	none
CCCn1c(=N)c(S(=O)(=O)c2ccc(F)cc2)cc2c(=O)n3ccccc3nc21	none
Fc1ccc(C2CC(c3ccco3)=NN2c2ccccc2)cc1 (centres undefined)	none
CCOC(=O)c1cc(-c2ccccc2)sc1NC(=O)C(C)N1C(=O)NC(C)(c2ccc(Cl)cc2)C1=O (centres undefined)	NadD block 30.0 | NadD conf inactive
COc1cccc(Nc2nc(C(N)CCc3ccccc3)cs2)n1 (centres undefined)	none (no result: core dimer inh)
COc1ccc(OCc2cccc(C(=O)O)c2)cc1	none
COc1ccc(NC(=O)CSc2nnc(-c3ccco3)c(-c3ccco3)n2)cc1OC	none
Cc1csc(NC(=O)CSc2nnc(NC(=O)COc3ccc(Cl)cc3)s2)n1	NadD block 35.1 | NadD conf inactive
N=c1c(C(=O)NCc2ccccc2)cc2c(=O)n3ccccc3nc2n1Cc1ccco1	ABHD5 PLIN5 PPI 26.3, NadD block 31.1 | NadD conf inactive
CCn1c(SCC(=O)Nc2nc(-c3ccc(C)cc3)cs2)nnc1-c1ccccc1O	NadD block 37.4 | NadD conf 43.1
CCOC(=O)c1cc(-c2ccccc2)sc1NC(=O)C(C)C	none
O=C(Nc1ccccc1C(F)(F)F)NC1(C(=O)N2CCOCC2)CCCCC1	rCAG binder 71.9, NadD block 31.2 (no result: core dimer inh) | NadD conf inactive
COc1ccc(CN2C(=O)N3Cc4ccc(C)cc4C3CS2(=O)=O)cc1 (centres undefined)	none (no result: ABHD5 PLIN5 PPI, core dimer inh, NadD block)
Cc1ccc2nc(N/N=C\c3ccc([N+](=O)[O-])o3)nc(-c3ccccc3)c2c1	NadD block 37.1 | NadD conf inactive
CCN(CC)C(=O)c1sc2nc(-c3cccs3)cc(-c3ccc(Cl)cc3)c2c1N	NadD block 44 | NadD conf inactive
Cc1nc(SC(C(N)=O)c2ccccc2)c(C#N)c(C)c1C (centres undefined)	none
O=c1cc(CN2CCN(C/C=C/c3ccccc3)CC2)c2cc(O)c(-c3ccccc3)cc2o1	NadD block 39 | NadD conf inactive
Cc1ccc(O)c(-c2cc(C(=O)Nc3ccc(S(=O)(=O)N4CC(C)OC(C)C4)cc3)[nH]n2)c1 (centres undefined)	none
Cc1sc2ncnc(N3CCC(C(=O)Nc4nnc(SCc5ccccc5F)s4)CC3)c2c1C	NadD block 47 | NadD conf inactive
Clc1ccc(C2Nc3cccc4cccc(c34)N2)cc1Cl	none
CN(Cc1ccccc1)C(=O)OCc1cn(Cc2cccc(Cl)c2)nn1	none (no result: ABHD5 PLIN5 PPI, core dimer inh, NadD block)
CC(C)c1ccc(NC(=O)COc2ccc(S(=O)(=O)N3CCOCC3)cc2)cc1	NadD block 46 | NadD conf inactive
C[C@H]1CNC(=O)c2c(C(=O)N3CCN(c4ccccc4)CC3)ncn21	none (no result: ABHD5 PLIN5 PPI, core dimer inh, NadD block)
O=S1(=O)C=C(Sc2ccc(Cl)cc2)c2ccccc2C1Cc1ccc(F)cc1 (centres undefined)	none (no result: ABHD5 PLIN5 PPI, core dimer inh, NadD block)
O=C(O)c1ccc(Nc2nc3ccccc3nc2NS(=O)(=O)c2cccs2)cc1	none
COc1ccc(NC(=O)CSc2nc(C)cc(=O)[nH]2)cc1OC	none (no result: ABHD5 PLIN5 PPI, core dimer inh, NadD block)
CCCn1c(C(C)Nc2nc(-c3cc(Cl)c(N)c(Cl)c3)cs2)nc2cc(Cl)c(N3CCCCC3)cc21 (centres undefined)	NadD block 33 | NadD conf inactive
CNC(=O)C1(C)CCN1C(=O)c1ccccc1CCc1ccccc1 (centres undefined)	none (no result: core dimer inh)
Cc1cc(C)cc(NC(=O)C(OC(=O)c2ccc(NC(=O)CC#N)cc2)c2ccccc2)c1 (centres undefined)	NadD block 40.0 | NadD conf 44.8
CNc1ccc(Br)cc(C(=O)/C=C/c2ccc(OC)cc2OC)c1=O	none
CC[C@]12c3[nH]c4cc(-c5ccco5)ccc4c3CCN1C(=O)[C@@H](CC(=O)NCCC1=CCCCC1)C[C@@H]2C(=O)N1CCN(C(=O)c2ccco2)CC1	NadD block 33 (no result: rCAG binder, core dimer inh) | NadD conf inactive
O=C(C(=O)N1CCC(CNS(=O)(=O)c2cccc3ccccc23)CC1)c1cccs1	none (no result: ABHD5 PLIN5 PPI, core dimer inh, NadD block)
CC(C)C[C@H]1CN([C@@H](Cc2ccc(O)cc2)CN2CCCC2CN2C(=S)NC[C@@H]2Cc2ccccc2)C(=S)N1CC1CCCCC1 (some centres undefined)	none (no result: core dimer inh)
CNC(=O)C1CC(=O)N(CCc2ccccc2)C(=Nc2ccc(OC)cc2)S1 (centres undefined)	none
Cc1ccc(S(=O)(=O)Nc2ccccc2N2CCCCC2)cc1	none (no result: core dimer inh)
CSc1ccc(NC(=O)CSc2nc3[nH]c(=O)cc(O)c3s2)cc1	rCAG binder 56.1, NadD block 53.7 (no result: core dimer inh) | NadD conf inactive
C[C@H](O)[C@@H]1CN2CCc3ccc(-c4ccc5c(c4)OCO5)cc3[C@@H]2C[C@@H]1N(C)CC1CCCCC1	none (no result: ABHD5 PLIN5 PPI, core dimer inh, NadD block)
O=C(NCCN1C(=O)S/C(=C\c2ccc(Cl)c(Cl)c2)C1=O)c1ccc2c(c1)C(=O)N(Cc1ccncc1)C2=O	NadD block 28 | NadD conf inactive
CC(=O)C1=C(C)N(Cc2ccc(Cl)cc2)C(=S)NC1c1cccc(Br)c1 (centres undefined)	none (no result: ABHD5 PLIN5 PPI, core dimer inh, NadD block)
CCc1ccc2nc(NC(=O)C3CCN(c4ncnc5sc(C)c(C)c45)CC3)sc2c1	NadD block 33 (no result: core dimer inh) | NadD conf inactive
Cc1ccc(S(=O)(=O)N(C(=O)c2ccncc2)c2ccc3oc4c(c3c2)CCCC4)cc1[N+](=O)[O-]	NadD block 35 | NadD conf inactive
O=C(NCc1ccccc1)Nc1ccccc1C(=O)N1CCCC1	none (no result: ABHD5 PLIN5 PPI, core dimer inh, NadD block)
CC1=CC(=O)N(c2cccc3c(N4C(=O)C=C(C)C4=O)cccc23)C1=O	rCAG binder 36.0, NadD block 57.6 (no result: core dimer inh) | NadD conf inactive
Cc1cc(Cl)ccc1OCC(=O)Nn1c(C)ccc1C	NadD block 40.5 | NadD conf inactive
Cn1cc(/C=C2/SC(=O)N(CC(=O)Nc3ccc4c(c3)OCO4)C2=O)c2ccccc21	none

Assay outcomes from PubChem.
